Results as given in ChEMBL document CHEMBL3414541, “Discovery of new thienopyrimidinone derivatives displaying antimalarial properties toward both erythrocytic and hepatic stages of Plasmodium” (Eur J Med Chem, 2015).
Calls of active or inactive are those of the source. The rule behind the calls is not given here.

Experiments:
[1] = tested on: Plasmodium falciparum; experiment: Antiplasmodial activity against multi-drug resistant Plasmodium falciparum K1 infected in human erythrocytes assessed as parasite growth inhibition after 72 hrs by SYBR Green I dye-based fluorescence assay; type: functional, organism-based
[2] = (§1) Cytotoxicity against human HepG2 cells assessed as cell viability after 72 hrs by MTT assay; type: cell-based; details: HepG2 cells
Summary of the method: (§2)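 Cells were kept in RPMI with 10% FBS. 5×10^3 cells/well were settled 24 h, then exposed to compound from DMSO (final <0.5%): CHO for 24 h, HepG2 for 72 h, in duplicate. Wells were checked for precipitate. MTT was added for 2 h at 37 °C, formazan dissolved in DMSO, and A570 read (630 nm reference). Viability is % of untreated cells; CC50 from non-linear regression, mean of three experiments.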

[3] = Selectivity index, ratio of CC50 for human HepG2 cells to IC50 for multi-drug resistant Plasmodium falciparum K1 infected in human erythrocytes
[4] = tested on: Plasmodium falciparum; experiment: Antiplasmodial activity against multi-drug resistant Plasmodium falciparum K1 infected in human erythrocytes assessed as depolarization of mitochondrial membrane at IC50 after 20 mins by flow cytometric analysis; type: functional, organism-based
[5] = Genotoxicity in DNA (unknown origin) incubated for 24 hrs in dark condition by methyl green displacement assay
Summary of the method: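 DNA-methyl green (4 mg in 20 mL 0.05 M Tris-HCl pH 7.5 with 7.5 mmol/L MgSO4) was shaken 24 h at 37 °C. It was then added to compound from DMSO (final <0.5%). A630 was read, and read again after 24 h at room temperature in the dark. DC50 is the concentration displacing 50% of methyl green.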

[6] = tested on: HepG2; experiment: as §1; type: cell-based; details: hepg2, 72 h; summary of the method: as §2
[7] = Cytotoxicity against human HepG2 cells expressing CD81 assessed as cell viability after 72 hrs by CellTiter-glo assay; type: cell-based
[8] = tested on: Plasmodium yoelii; experiment: Antiplasmodial activity against liver stage of Plasmodium yoelii 17X NL sporozoites infected in human HepG2 cells expressing CD81 after 48 hrs by DAPI staining-based immunofluorescence analysis; type: functional, organism-based; details: HepG2, 48 h
Summary of the method: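 HepG2/CD81 cells were grown in D-MEM with 10% FBS. 25×10^3 cells/well went on collagen-coated wells; after 24 h they received compound and 5000 P. yoelii sporozoites together, then were spun 900 × g for 10 min at 4 °C. Treatment was renewed at 3 h and 24 h. At 48 h cells were methanol-fixed, stained with anti-HSP70 immunofluorescence, and parasites counted by microscopy. IC50 is 50% fewer parasites than in 0.5% DMSO controls.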

[9] = Selectivity index, ratio of CC50 for human HepG2 cells expressing CD81 to IC50 for liver stage of Plasmodium yoelii 17X NL sporozoites infected in human HepG2 cells expressing CD81; type: functional
[10] = tested on: Salmonella typhimurium; experiment: Mutagenicity in Salmonella typhimurium TA97A at 2.5 mM after 1 hr by Ames test in absence of S9 fraction; type: toxicity, organism-based; details: salmonella enterica subsp. enterica serovar typhimurium, 2500 µM
Summary of the method: (§3)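 Tester strains were grown overnight in nutrient broth. 0.1 mL culture was incubated 1 h at 37 °C with shaking with compound (2.5–25 mM DMSO solutions), with or without 4% S9 mix. Top agar was added and the mix plated on Vogel-Bonner agar. Revertants were counted after 48 h at 37 °C in the dark. A twofold rise over spontaneous revertants counts as mutagenic.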

[11] = tested on: Salmonella typhimurium; experiment: Mutagenicity in Salmonella typhimurium TA100 at 2.5 mM after 1 hr by Ames test in absence of S9 fraction; type: toxicity, organism-based; details: salmonella enterica subsp. enterica serovar typhimurium, 2500 µM; summary of the method: as §3
[12] = tested on: Plasmodium falciparum; experiment: Antiplasmodial activity against multi-drug resistant Plasmodium falciparum K1 infected in human erythrocytes assessed as parasite growth inhibition after 72 hrs by SYBR Green I dye-based fluorescence assay in presence of ascorbic acid; type: functional, organism-based; details: K1, 72 h
Summary of the method: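 Same SYBR Green I 72 h growth assay on the K1 strain (2% haematocrit, 1% parasitaemia, 37 °C, 6% CO2/14% O2/80% N2, DMSO <0.5%), with 800 µM ascorbic acid in the medium as radical trap. Duplicates; artesunate as positive control; IC50 derived.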

[13] = Inhibition of Plasmodium falciparum DHFR after 48 hrs
Summary of the method: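 Recombinant S. cerevisiae whose own DHFR is replaced by the P. falciparum DHFR domain was used. 1×10^4 cells were grown in YEPD with compound from DMSO (final <0.5%) at 30 °C for 48 h, in duplicate. Growth was read as A660. IC50 (50% growth inhibition) came from non-linear regression.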

[14] = Plasmodium falciparum, K1, 72 h, read-out: IC50

Compound | IC50 [1, 14] [µM] | CC50 at 72 h [2] [µM] | other results
CCCCCCCNc1nc2cc(-c3ccc(C)cc3)sc2c(=O)[nH]1 | > 5 | 6.8 | 
CC(C)Nc1nc2c(-c3ccc(Cl)cc3)csc2c(=O)[nH]1 | > 5 | 7.1 | 
Cc1cccc(-c2cc3nc(NC(C)(C)C)[nH]c(=O)c3s2)c1 | 3.6 | 14.1 | Ratio CC50/IC50 [3]: 3
Cc1ccc(-c2cc3nc(NC(C)(C)C)[nH]c(=O)c3s2)cc1 |  |  | Activity [4]: inactive
COc1ccc(-c2csc3c(=O)[nH]c(NC(C)C)nc23)cc1 | > 5 | 27.8 | 
CC(C)Nc1nc2c(-c3ccc(F)cc3)csc2c(=O)[nH]1 | > 5 | > 15.6 | 
Cc1ccc(-c2ccc3nc(NC(C)(C)C)[nH]c(=O)c3c2)cc1.Cl | > 5 | 0.49 | Ratio CC50/IC50 [3]: <10.2
COc1cccc2c1C(=O)c1c(O)c3c(c(O)c1C2=O)C[C@@](O)(C(C)=O)C[C@@H]3O[C@H]1C[C@H](N)[C@H](O)[C@H](C)O1 [DAUNORUBICIN] |  |  | DC50 [5]: 1 µM
CCCCN(CCCC)c1nc2cc(-c3ccc(C)cc3)sc2c(=O)[nH]1 |  |  | IC50 [1]: ND(Insoluble); CC50 [6]: ND(Insoluble)
CC(C)(C)Nc1nc2ccsc2c(=O)[nH]1 | > 5 | 8.4 | 
Cc1ccc(-c2csc3c(=O)[nH]c(NC(C)(C)C)nc23)cc1 | > 5 | 1.4 | 
CCCCCNc1nc2cc(-c3ccc(C)cc3)sc2c(=O)[nH]1 | > 5 | 4.2 | 
CC(C)Nc1nc2cc(-c3ccc(F)cc3)sc2c(=O)[nH]1 | 0.5 | > 25 | Ratio CC50/IC50 [3]: >66
CCCCCN(CCCCC)c1nc2cc(-c3ccc(C)cc3)sc2c(=O)[nH]1 |  |  | IC50 [1]: ND(Insoluble); CC50 [6]: ND(Insoluble)
CC(C)(C)Nc1nc2c(-c3ccc(F)cc3)csc2c(=O)[nH]1 | > 5 | 2.3 | 
COc1cc(NC(C)CCCN)c2ncccc2c1 (configuration not stated) [PRIMAQUINE] |  |  | CC50 at 72 h [7]: 6.1 µM; IC50 [8]: 1.16 µM; Ratio CC50/IC50 [9]: 5.3
O=C1C(O)=C([C@H]2CC[C@H](c3ccc(Cl)cc3)CC2)C(=O)c2ccccc21 [ATOVAQUONE] |  | > 15.6 | CC50 at 72 h [7]: 9.5 µM; IC50 [8]: 0.009 µM
CCCNc1nc2cc(-c3ccc(C)cc3)sc2c(=O)[nH]1 | > 5 | > 62.5 | 
CCN(CCCl)CCCNc1c2ccc(Cl)cc2nc2ccc(OC)cc12 |  |  | Activity [10]: Toxic; Activity [11]: Toxic
COc1ccc(-c2cc3nc(NC(C)C)[nH]c(=O)c3s2)cc1 | 0.5 | 27.1 | Ratio CC50/IC50 [3]: 136
CCCN(CCC)c1nc2cc(-c3ccc(C)cc3)sc2c(=O)[nH]1 |  |  | IC50 [1]: ND(Insoluble); CC50 [6]: ND(Insoluble)
CCC(CC)Nc1nc2cc(-c3ccc(C)cc3)sc2c(=O)[nH]1 | > 5 | 101 | 
CC(C)Nc1nc2ccsc2c(=O)[nH]1 | > 5 | 23.9 | 
C[C@H]1[C@H](OC(=O)CCC(=O)O)O[C@@H]2O[C@@]3(C)CC[C@H]4[C@H](C)CC[C@@H]1[C@@]24OO3 [ARTESUNATE] |  |  | IC50 [12]: 0.7 µM

Compound | IC50 [1, 14] [µM] | CC50 at 72 h [2] [µM] | other results
Cc1ccc(-c2cc3nc(NCC(C)C)[nH]c(=O)c3s2)cc1 | > 5 | 21.6 | 
C[C@H]1c2cccc(O)c2C(=O)C2=C(O)[C@]3(O)C(=O)C(C(N)=O)=C(O)[C@@H](N(C)C)[C@@H]3[C@@H](O)[C@@H]21.O [DOXYCYCLINE] |  |  | Ratio CC50/IC50 [3]: 4
Cc1ccc(-c2csc3c(=O)[nH]c(NC(C)C)nc23)cc1 | 2.7 | 8.8 | Ratio CC50/IC50 [3]: 3
CC(C)Nc1nc2c(-c3ccc(Br)cc3)csc2c(=O)[nH]1 | > 5 | 6.5 | 
CCCCCCNc1nc2cc(-c3ccc(C)cc3)sc2c(=O)[nH]1 | > 5 | 10.6 | 
Cc1ccc(-c2ccc3c(=O)[nH]c(NC(C)(C)C)nc3c2)cc1 | > 5 | 0.98 | Ratio CC50/IC50 [3]: <5.1
CC(C)(C)Nc1nc2cc(-c3ccccc3)sc2c(=O)[nH]1 | 1 | 12.5 | Ratio CC50/IC50 [3]: 10
COc1ccc(-c2cc3nc(NC(C)(C)C)[nH]c(=O)c3s2)cc1 | > 5 | 32.3 | 
CCCCCCC(C)Nc1nc2cc(-c3ccc(C)cc3)sc2c(=O)[nH]1 (configuration not stated) | > 5 | 19.4 | 
CC(C)Nc1nc2cc(-c3ccc(Br)cc3)sc2c(=O)[nH]1 | 1.7 | 13.4 | Ratio CC50/IC50 [3]: 9
CC1(C)N=C(N)N=C(N)N1c1ccc(Cl)cc1 [CYCLOGUANIL] |  |  | IC50 [13]: 5 µM
Cc1ccc(-c2cc3nc(NC(C)c4ccccc4)[nH]c(=O)c3s2)cc1 (configuration not stated) | > 5 | 9.2 | 
Cc1ccccc1-c1cc2nc(NC(C)(C)C)[nH]c(=O)c2s1 | 1.7 | 4 | Ratio CC50/IC50 [3]: 2
CCc1nc(N)nc(N)c1-c1ccc(Cl)cc1 [PYRIMETHAMINE] |  |  | IC50 [13]: 2.8 µM
CC(C)(C)Nc1nc2cc(-c3ccc(F)cc3)sc2c(=O)[nH]1 | > 5 | 5.1 | 
Cc1ccc(-c2cc3nc(NCc4ccccc4Cl)[nH]c(=O)c3s2)cc1 | > 5 | 32.6 | 
CCCCN(C)c1nc2cc(-c3ccc(C)cc3)sc2c(=O)[nH]1 | > 5 | 3 | 
Cc1ccc(-c2cc3nc(N)[nH]c(=O)c3s2)cc1 |  |  | IC50 [1]: ND(Insoluble); CC50 [6]: ND(Insoluble)
CC(C)Nc1nc2cc(-c3ccc(Cl)cc3)sc2c(=O)[nH]1 | 0.6 | > 15.6 | Ratio CC50/IC50 [3]: >26
C[C@@H]1CC[C@H]2[C@@H](C)C(=O)O[C@@H]3O[C@@]4(C)CC[C@@H]1[C@]32OO4 [ARTEMISININ] |  |  | CC50 at 72 h [7]: > 10 µM; IC50 [8]: > 10 µM
CCCCNc1nc2cc(-c3ccc(C)cc3)sc2c(=O)[nH]1 | > 5 | 6 | 
CC(C)(C)Nc1nc2cc(-c3ccc(Br)cc3)sc2c(=O)[nH]1 | > 5 | 1.4 | 
[N-]=[N+]=[N-].[Na+] [SODIUM AZIDE] |  |  | Activity [10]: Toxic; Activity [11]: Toxic
CCN(CC)c1nc2cc(-c3ccc(C)cc3)sc2c(=O)[nH]1 |  |  | IC50 [1]: ND(Insoluble); CC50 [6]: ND(Insoluble)
